Laboratory results as given in PMC6437231 (Diabetes Therapy, 2019).
One block for each compound: values may come before it.

Legend:
plasma albumin = details: ref [5]; cited from earlier work
[1] = ref [6], cited from earlier work
[2] = assay type: in vivo, human; details: one-compartment model, 7 multiple-dose trials, s.c.
Method in brief: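 Steady-state s.c. plasma data from seven multiple-dose trials, with dose escalation 0.25 > 0.5 > 1.0 mg (one trial to 1.5 mg). One-compartment mixed-effects model parameterised as CL/F, V/F and ka, each with inter-individual variability. […] Log-additive residual error; values with CWRES >6 excluded.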

[3] = assay type: in vivo, human; details: final two-compartment model
Method in brief: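 Plasma semaglutide (LC–MS/MS) from 353 subjects in 9 trials with s.c. and i.v. dosing. Mixed-effects two-compartment model with first-order absorption and elimination; i.v. doses treated as a central bolus. Log-normal inter-individual variability on ka, CL, Q, Vc and Vp; (weight/85 kg) exponent on CL, Q, Vc and Vp; product strength (1, 1.34, 3, 10 mg/mL) on ka. Covariates kept at 10% alpha; CWRES >6 excluded; log-additive residual error.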

[4] = population PK model; ref [9]; cited from earlier work
[5] = cited from earlier work
[6] = one-compartment model from phase 3a trials
[7] = s.c., trial 7 drug product strength

Absorption rate constant (ka) ([2]; 267 subjects): 0.0296 h⁻¹ | Higher CL in subjects with type 2 diabetes compared to healthy subjects ([3]; 95% CI 9–16%): 12% | T2D effect on ka ([3]; factor, T2D vs normoglycaemia): 0.544 | Injection site effect on F ([3]; factor, thigh vs abdomen): 0.883 | Drug product strength effects on ka, 3 mg [3, 7]: 0.0526 | Drug product strength effects on ka, 10 mg [3, 7]: 0.139 | Bioavailability estimated by the final model ([3]; s.c., 95% CI 0.80–0.90): 85% | Lower bioavailability when using the thigh compared with the abdomen ([3]; s.c., 95% CI 0.84–0.92): 12% | Total volume of distribution (Vc + Vp) ([3]; typical subject with T2D, 85 kg): approximately 8 L
Compound: CC[C@H](C)[C@H](NC(=O)[C@H](Cc1ccccc1)NC(=O)[C@H](CCC(=O)O)NC(=O)[C@H](CCCCNC(=O)COCCOCCNC(=O)COCCOCCNC(=O)CC[C@H](NC(=O)CCCCCCCCCCCCCCCCC(=O)O)C(=O)O)NC(=O)[C@H](C)NC(=O)[C@H](C)NC(=O)[C@H](CCC(N)=O)NC(=O)CNC(=O)[C@H](CCC(=O)O)NC(=O)[C@H](CC(C)C)NC(=O)[C@H](Cc1ccc(O)cc1)NC(=O)[C@H](CO)NC(=O)[C@H](CO)NC(=O)[C@@H](NC(=O)[C@H](CC(=O)O)NC(=O)[C@H](CO)NC(=O)[C@@H](NC(=O)[C@H](Cc1ccccc1)NC(=O)[C@@H](NC(=O)CNC(=O)[C@H](CCC(=O)O)NC(=O)C(C)(C)NC(=O)[C@@H](N)Cc1cnc[nH]1)[C@@H](C)O)[C@@H](C)O)C(C)C)C(=O)N[C@@H](C)C(=O)N[C@@H](Cc1c[nH]c2ccccc12)C(=O)N[C@@H](CC(C)C)C(=O)N[C@H](C(=O)N[C@@H](CCCNC(=N)N)C(=O)NCC(=O)N[C@@H](CCCNC(=N)N)C(=O)NCC(=O)O)C(C)C [semaglutide]
Bound to plasma albumin (plasma albumin): more than 99% | CL/F for subject with T2D and body weight of 85 kg [1, 6]: 0.0478 L/h | Total volume/F (V/F) [1, 6]: 12.2 L | Inter-individual variability in clearance ([1]; phase 3 analysis, CV): 12.9% | Apparent clearance (CL/F), healthy volunteer with body weight of 85 kg [2]: 0.0415 L/h | Central volume (Vc) ([3]; 9 trials, body weight 85 kg): 3.59 L | Peripheral volume (Vp) ([3]; 9 trials, body weight 85 kg): 4.10 L | Body weight effect on Vc and Vp ([3]; exponent of (weight/85 kg)): 0.923

Compound: dulaglutide
Greater CL compared to semaglutide [4]: approximately 50% | Interindividual variability, coefficient of variation (CV) for CL [4]: 40.5% | Lower volume of distribution compared to semaglutide [4]: 20% | Slower absorption compared to semaglutide [4]: approximately threefold

Compound: liraglutide
Elimination compared with semaglutide ([5]; population PK model, ref [10]): much faster elimination | Bioavailability after administration in the thigh versus the abdomen ([5]; ref [16]): slightly lower
